Key:
SRPK1 = SRPK1 (Homo sapiens, UniProt Q96SB4); test: HTRF KinEASE in vitro kinase assay; assay type: biochemical
How it was run: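 Kinase activity was measured with the HTRF KinEASE STK/TK kit, and the TR-FRET signal was read on a multilabel microplate reader. Percent inhibition was calculated from the signal, and the IC50 was derived from these inhibition rates.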

FLT3 = target: T1, FLT3 (Homo sapiens, UniProt P36888); test: HTRF KinEASE in vitro kinase assay; assay type: biochemical
T1 sequence (P36888 27-993): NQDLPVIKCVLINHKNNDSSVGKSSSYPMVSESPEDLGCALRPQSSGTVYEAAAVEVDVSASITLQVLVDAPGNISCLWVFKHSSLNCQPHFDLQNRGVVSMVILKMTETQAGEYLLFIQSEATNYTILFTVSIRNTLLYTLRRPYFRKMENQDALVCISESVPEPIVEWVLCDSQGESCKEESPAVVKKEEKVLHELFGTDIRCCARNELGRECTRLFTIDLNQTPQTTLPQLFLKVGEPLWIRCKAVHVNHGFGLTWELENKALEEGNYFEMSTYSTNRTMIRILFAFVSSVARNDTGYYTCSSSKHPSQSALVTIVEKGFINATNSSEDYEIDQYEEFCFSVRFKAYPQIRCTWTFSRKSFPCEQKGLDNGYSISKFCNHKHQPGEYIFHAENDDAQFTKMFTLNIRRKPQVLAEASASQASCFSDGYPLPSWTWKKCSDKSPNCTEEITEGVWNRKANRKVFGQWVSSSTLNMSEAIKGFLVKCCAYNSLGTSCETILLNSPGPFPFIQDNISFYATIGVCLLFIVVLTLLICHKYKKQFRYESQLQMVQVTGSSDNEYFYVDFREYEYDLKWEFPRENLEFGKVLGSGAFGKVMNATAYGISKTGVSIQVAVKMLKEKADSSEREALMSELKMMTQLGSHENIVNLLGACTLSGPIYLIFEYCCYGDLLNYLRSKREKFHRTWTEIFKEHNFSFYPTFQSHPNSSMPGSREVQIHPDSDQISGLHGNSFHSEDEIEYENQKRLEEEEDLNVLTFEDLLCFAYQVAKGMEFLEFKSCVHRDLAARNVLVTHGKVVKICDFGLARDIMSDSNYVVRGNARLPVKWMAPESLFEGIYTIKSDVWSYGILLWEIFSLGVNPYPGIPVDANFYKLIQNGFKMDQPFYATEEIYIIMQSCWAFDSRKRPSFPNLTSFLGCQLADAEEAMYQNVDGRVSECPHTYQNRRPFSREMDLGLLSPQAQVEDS

SRPK1, sequence (Q96SB4 whole entry): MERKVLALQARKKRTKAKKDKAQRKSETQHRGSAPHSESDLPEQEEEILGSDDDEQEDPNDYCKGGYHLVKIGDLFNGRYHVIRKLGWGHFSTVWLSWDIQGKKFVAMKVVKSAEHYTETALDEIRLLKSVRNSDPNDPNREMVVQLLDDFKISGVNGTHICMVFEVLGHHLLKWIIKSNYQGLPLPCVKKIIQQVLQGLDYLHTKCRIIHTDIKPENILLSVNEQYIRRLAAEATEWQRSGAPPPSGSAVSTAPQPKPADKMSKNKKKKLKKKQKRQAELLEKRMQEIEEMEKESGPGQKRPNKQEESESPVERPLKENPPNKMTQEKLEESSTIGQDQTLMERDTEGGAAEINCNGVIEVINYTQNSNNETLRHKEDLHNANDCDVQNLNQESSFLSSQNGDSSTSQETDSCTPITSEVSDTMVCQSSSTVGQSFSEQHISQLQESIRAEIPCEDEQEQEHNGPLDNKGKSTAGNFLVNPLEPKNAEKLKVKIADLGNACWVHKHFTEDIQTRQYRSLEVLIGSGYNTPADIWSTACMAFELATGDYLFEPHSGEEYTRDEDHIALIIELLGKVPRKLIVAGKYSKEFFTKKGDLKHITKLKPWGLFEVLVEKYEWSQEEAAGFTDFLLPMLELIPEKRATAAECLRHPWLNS

IC50 (SRPK1): 0.37 ± 0.15 µM
IC50 (FLT3): 1.51 ± 0.44 µM
Compound: COc1cc(O)c(CC=C(C)C)c(O)c1C(=O)/C=C/c1ccc(O)cc1 [XN, Xanthohumol]

Reference: publication PMC12039533 (Journal of Food and Drug Analysis, 2025)
